{"data": "Assay results from different studies", "target": "Cyclin-dependent kinase 8 (CDK8, Homo sapiens, UniProt P49336)", "note": "Compare with care: the assays were run in different laboratories."}
{"SMILES": "CCN1CCN(Cc2ccc(C(=O)Nc3ccc(C)c(Oc4ccc5c(c4)CC(=O)N5)c3)cc2C(F)(F)F)CC1", "observed": "binding", "method": "competition with immobilised ligand", "concentration": "1 µM", "remaining binding [%]": 67}
{"SMILES": "N#CC1(c2ccccn2)CCN(Cc2cc(C(=O)N3CCCC3)c(=O)n3ccccc23)CC1", "observed": "cell-free assay", "method": "competition with immobilised ligand", "concentration": "1 µM", "remaining binding [%]": 100}
{"SMILES": "Cc1cnc(Nc2ccc(C(=O)N3CCC(N4CCCC4)CC3)cc2)nc1-c1cc2ccccc2s1", "observed": "binding", "method": "competition with immobilised ligand", "concentration": "1 µM", "remaining binding [%]": 89}
{"SMILES": "O=C1NC(c2ccccn2)Sc2ccccc21 (centres unmarked)", "observed": "cell-free assay", "method": "competition with immobilised ligand", "concentration": "1 µM", "remaining binding [%]": 78}
{"SMILES": "COc1cnc(Nc2cccc(S(N)(=O)=O)c2)nc1N1CCN(c2ccccc2)C(=O)C1", "observed": "binding", "method": "competition with immobilised ligand", "concentration": "1 µM", "remaining binding [%]": 93}
{"SMILES": "CCOCCn1cc(C(=O)Nc2ccc(-n3nc(-c4cccnc4)cc3C(F)(F)F)cn2)ccc1=O", "observed": "cell-free assay", "method": "competition with immobilised ligand", "concentration": "1 µM", "remaining binding [%]": 100}
{"SMILES": "COc1cnc(Nc2cccc(S(N)(=O)=O)c2)nc1N1CCN(c2ccccc2)CC1", "observed": "binding", "method": "competition with immobilised ligand", "concentration": "1 µM", "remaining binding [%]": 95}
{"SMILES": "O=C(c1ccc(Nc2nccc(-c3cc4ccccc4s3)n2)cc1)N1CCC(N2CCCC2)CC1", "observed": "binding", "method": "competition with immobilised ligand", "concentration": "1 µM", "remaining binding [%]": 91}
{"SMILES": "CN(C)c1nccc(-c2cnn3ncccc23)n1", "observed": "binding", "concentration": "1 µM", "remaining binding [%]": 100}
{"SMILES": "O=C(Nc1c[nH]nc1C(=O)NC1CCNCC1)c1cc(F)cc(F)c1", "observed": "binding", "method": "competition with immobilised ligand", "concentration": "1 µM", "remaining binding [%]": 97}
{"SMILES": "CN(C)c1ncc(F)c(-c2cnn3ncccc23)n1", "observed": "binding", "concentration": "1 µM", "remaining binding [%]": 87}
{"SMILES": "c1cncc(-c2cccc(Nc3nccc(NC4CCCCC4)n3)c2)c1", "observed": "binding", "method": "competition with immobilised ligand", "concentration": "10 µM", "remaining binding [%]": 66}
{"SMILES": "N[C@H]1CCN(c2nccc(-c3cnn4ncccc34)n2)C1", "observed": "binding", "concentration": "1 µM", "remaining binding [%]": 100}
{"SMILES": "O=C(c1ccc(Nc2ncc(Cl)c(-c3cc4ccccc4s3)n2)cc1)N1CCC(N2CCCC2)CC1", "observed": "binding", "method": "competition with immobilised ligand", "concentration": "1 µM", "remaining binding [%]": 100}
{"SMILES": "CN(c1nccc(-c2cnn3ncccc23)n1)C1CC1", "observed": "binding", "concentration": "1 µM", "remaining binding [%]": 100}
{"SMILES": "CO[C@@H](C)c1c(Nc2ccc([C@H](N(C)C(=O)C3CCS(=O)(=O)CC3)C(F)(F)F)cc2)cnc2cc(Cl)nn12", "observed": "binding", "method": "competition with immobilised ligand", "concentration": "1 µM", "remaining binding [%]": 39}
{"SMILES": "CN(CCCC(F)(F)F)c1nccc(-c2cnn3ncccc23)n1", "observed": "binding", "concentration": "1 µM", "remaining binding [%]": 100}
{"SMILES": "CC1=C(C#N)C(c2ccc3c(c2)c(NC(=O)c2ccccc2C)nn3C)C(C#N)=C(C)N1", "observed": "cell-free assay", "method": "competition with immobilised ligand", "concentration": "1 µM", "remaining binding [%]": 97}
{"SMILES": "C[C@H]1CCN(c2nccc(-c3cnn4ncccc34)n2)C1", "observed": "binding", "concentration": "1 µM", "remaining binding [%]": 100}
{"SMILES": "O=C(NS(=O)(=O)c1ccc(NCC2CCOCC2)c([N+](=O)[O-])c1)c1ccc(N2CCN(Cc3ccc(C(F)(F)F)cc3-c3ccc(Cl)cc3)CC2)cc1Oc1cnc2[nH]ccc2c1", "observed": "cell-free assay", "method": "competition with immobilised ligand", "concentration": "1 µM", "remaining binding [%]": 100}
